Published values pooled from the literature.
Lines come from different studies, so protocols differ.
Effect on: enzyme activity
Action: inhibitor
CDK6 with cyclin D3: Cyclin-dependent kinase 6, with cyclin D3 (CDK6, Homo sapiens, UniProt Q00534)
MTOR: Serine/threonine-protein kinase mTOR (MTOR, Homo sapiens, UniProt P42345)
EGFR: Epidermal growth factor receptor (EGFR, Homo sapiens, UniProt P00533)
YCK2: Serine/threonine protein kinase YCK2 (YCK2, Candida albicans, UniProt A0A1D8PKB4)
CA2: Carbonic anhydrase 2 (CA2, Bos taurus, UniProt P00921)

Structure (SMILES)	target	method	IC50 [nM]
NS(=O)(=O)c1ccc(-n2nc(C(=O)NN=Cc3ccccc3O)cc2-c2ccccc2)cc1	Serine/threonine-protein kinase B-raf (BRAF, Homo sapiens, UniProt P15056, V600E)	–	17500
CNS(=O)(=O)c1ccc(Nc2ncc(C(F)(F)F)c([C@H]3CC[C@@](C)(O)CC3)n2)c(C)c1	CDK6 with cyclin D3	radiometric	8650
Cc1cc2c(cc1C)N[C@H](c1ccccc1)[C@@H](O)C(=O)N2	MTOR	–	144
COc1ccc(-c2ccc3c(N4CCOC[C@@H]4C)nc(N4CCOC[C@@H]4C)nc3n2)cc1COC(=O)CCOCCOCCOCCONC(=O)c1ccc(F)c(F)c1Nc1ccc(I)cc1F	MTOR	FRET	40.5
CC(=O)c1nc2ccccc2n1Cc1cn([C@@H]2O[C@H](CO)[C@H](O)[C@H](O)[C@H]2O)nn1	EGFR	–	324
Clc1ccc(Nc2ccncc2)cc1Cl	DNA-3-methyladenine glycosylase (Homo sapiens, UniProt P29372)	–	> 99000
c1ccc(Cn2cc(-c3ccnc4ccccc34)c(-c3ccccn3)n2)cc1	YCK2	ADP detection	1000
O=C1C[C@@H](c2ccc(O)cc2)Oc2cc(O)cc(O)c21	CA2	absorbance	68900
CNS(=O)(=O)c1ccc(Nc2ncc(C(F)(F)F)c(N3CCC(C)(O)CC3)n2)c(C)c1	CDK6 with cyclin D3	radiometric	794
CCCCCCCCCCCC[N+]1(C)CCOCC1	EGFR	ELISA	1350
NS(=O)(=O)c1ccc(Nc2nc3nc(=S)[nH]c(-c4cccc(O)c4)c3s2)cc1	CA2	absorbance	62.7
O=C(/C=C/c1ccc(F)cc1)c1nc2ccccc2n1Cc1cn([C@@H]2O[C@H](CO)[C@H](O)[C@H](O)[C@H]2O)nn1	EGFR	–	69
Cc1cc(S(=O)(=O)NCCO[C@H]2CC[C@H](CN3CCC(c4ccn5c(N6CCC(=O)NC6=O)cnc5c4)CC3)CC2)ccc1Nc1ncc2cc(Cl)c(=O)n(C3CCCC3)c2n1	CDK6 with cyclin D3	radiometric	153
c1ccc(-c2n[nH]cc2-c2ccncc2)nc1	YCK2	ADP detection	520
CNC(c1ccccc1)c1c(N)[nH]c(=O)[nH]c1=O (centres unmarked)	EGFR	–	4600
Nc1cnccc1Nc1ccc(Cl)c(Cl)c1	SMUG1 (Homo sapiens, UniProt Q53HV7)	–	> 100000
Cn1cc(-c2ccnc3ccccc23)c(-c2ccccn2)n1	YCK2	ADP detection	550
COc1ccc(N2CCN(Cc3cn4c(-c5ccc(Br)cc5)nnc4s3)CC2)cc1	Ferroptosis suppressor protein 1 (AIFM2, Homo sapiens, UniProt Q9BRQ8, S364A/T363A)	absorbance	61
COc1ccc(-c2ccc3c(N4CCOC[C@@H]4C)nc(N4CCOC[C@@H]4C)nc3n2)cc1C(=O)NCCOCCOCCOCCONC(=O)c1ccc(F)c(F)c1Nc1ccc(I)cc1F	MTOR	FRET	28 to 40
CCCCNC(c1ccccc1)c1c(N)[nH]c(=O)[nH]c1=O (centres unmarked)	EGFR	–	988
CNS(=O)(=O)c1ccc(Nc2ncc(C(F)(F)F)c(N3CCC[C@](C)(O)C3)n2)c(C)c1	CDK6 with cyclin D3	radiometric	3550
CCNC(c1ccccc1)c1c(N)[nH]c(=O)[nH]c1=O (centres unmarked)	EGFR	–	653
O=C1C(=O)N(CCn2ncc3c(=O)[nH]cnc32)c2ccc(Cl)cc21	CDK6 with cyclin D3	ADP detection	603
